From paper PMC4777260 (Pharmacology Research & Perspectives, 2016)

What was measured:
[1] = target: Human fIXa (Homo sapiens, UniProt P00740); assay: fIXa inhibition constant; type: biochemical
[2] = target: rat fIXa (Rattus norvegicus, UniProt P16296); assay: fIXa inhibition constant; type: biochemical
[3] = Fraction unbound in plasma by equilibrium dialysis, human; type: in vitro ADME
In short: (§1)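 Plasma fraction unbound was determined by equilibrium dialysis in triplicate. Its standard error fed simulations of clinically relevant concentration ranges.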

[4] = Fraction unbound in plasma by equilibrium dialysis, rat; type: in vitro ADME
In short: as §1

[5] = Rat pharmacokinetics; conditions: in vivo
[6] = tested on: rat arteriovenous shunt (AVS/thrombosis); assay: Rat arteriovenous shunt; type: in vivo
In short: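 Male Sprague Dawley rats (350–400 g) were anaesthetised with thiobutabarbital. Test compound or vehicle (35% w/v hydroxypropyl-β-cyclodextrin, 10 mmol/L phosphate buffer) was given as an IV bolus plus constant infusion: five doses, n ≥ 10/group, blinded. At 15 min, a carotid–jugular shunt with silk thread ran 15 min. CW = thread weight gain. A vehicle-proportional Imax model was fitted to CW versus plasma concentration.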

[7] = tested on: rat cuticle bleeding time (CBT); assay: Rat cuticle bleeding time; type: in vivo
In short: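 Same anaesthetised, IV bolus-plus-infusion rats as the shunt study. Five minutes after shunt placement, two hind-paw toe cuticles were cut at the quick. The paw was immersed in 37° lactated Ringer's, and time to bleeding cessation was recorded (10 min maximum). A linear model of CBT versus plasma concentration treated 600 s values as right-censored. Median and 5th/95th percentiles were simulated from parameter standard errors.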

[8] = tested on: fXa; assay: Calculated fXa enzyme occupancy; conditions: rat AVS
[9] = tested on: fXa; assay: Calculated fXa enzyme occupancy; set-up: species or system human; conditions: C min 107 ng/mL, 5 mg BID SPAF dose
[10] = tested on: aPTT; assay: Ex vivo activated partial thromboplastin time; type: in vivo, rat; conditions: plasma collected post-AVS, small molecule study
In short: (§2)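 Rats received a steady-state IV bolus-plus-infusion. A terminal blood sample was taken after the shunt and bleeding procedures into sodium citrate (11 mmol/L final). It was centrifuged at 2500g, 4°C, 15 min. One platelet-poor plasma aliquot was used for clotting times and the other for plasma drug concentration.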

[11] = tested on: PT; assay: Ex vivo prothrombin time; type: in vivo, rat; conditions: plasma collected post-AVS, small molecule study
In short: as §2

[12] = tested on: fIIa formation (thrombin generation); assay: Ex vivo thrombin generation assay; type: in vivo, rat; conditions: TF 1, 5, 20 pmol/L trigger
[13] = tested on: fXa; conditions: equal fXa occupancy human/rat

Chain of Human fIXa (P00740 227-461 limits assumed): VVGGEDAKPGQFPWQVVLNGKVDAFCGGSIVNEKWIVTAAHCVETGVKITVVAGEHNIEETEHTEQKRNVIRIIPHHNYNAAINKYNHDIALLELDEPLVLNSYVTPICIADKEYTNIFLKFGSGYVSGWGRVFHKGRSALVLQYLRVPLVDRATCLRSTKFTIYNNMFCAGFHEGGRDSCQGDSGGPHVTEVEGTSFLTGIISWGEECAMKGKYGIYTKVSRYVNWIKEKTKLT
Chain of Human fIXa (P00740 47-191 partner limits assumed): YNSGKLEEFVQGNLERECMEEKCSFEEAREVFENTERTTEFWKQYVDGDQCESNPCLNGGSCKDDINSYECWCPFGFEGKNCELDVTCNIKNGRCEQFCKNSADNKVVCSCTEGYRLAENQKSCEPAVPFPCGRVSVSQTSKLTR
Chain of rat fIXa (P16296 228-462 limits assumed): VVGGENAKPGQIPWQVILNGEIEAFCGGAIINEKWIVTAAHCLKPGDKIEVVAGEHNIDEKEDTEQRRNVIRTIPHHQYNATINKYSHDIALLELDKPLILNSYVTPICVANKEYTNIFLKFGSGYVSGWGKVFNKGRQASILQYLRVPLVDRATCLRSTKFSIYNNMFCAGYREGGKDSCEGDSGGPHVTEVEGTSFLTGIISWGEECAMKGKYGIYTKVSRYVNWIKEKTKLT
Chain of rat fIXa (P16296 40-185 partner limits assumed): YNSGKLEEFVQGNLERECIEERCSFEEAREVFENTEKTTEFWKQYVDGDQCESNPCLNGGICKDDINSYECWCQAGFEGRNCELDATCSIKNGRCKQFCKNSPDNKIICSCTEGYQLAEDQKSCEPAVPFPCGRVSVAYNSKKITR

**Q.** What does the source list for `COc1ccc(-n2nc(C(N)=O)c3c2C(=O)N(c2ccc(N4CCCCC4=O)cc2)CC3)cc1` [Apixaban]?
**A.** Ki [1]: > 30 µM; Ki [2]: > 30 µM; fraction unbound [3]: 0.093 ± 0.013; fraction unbound [4]: 0.019; clearance [5]: 12 mL/min/kg; half-life [5]: 51.6 min; target CW corresponding to the apixaban clinical C min ([6]; PK/PD model simulation at rat equivalent of clinical C min): 16 (12–24) mg; CW reduction vs vehicle (in words) ([6]; two highest doses A4 (3/3.75 mg/kg), A5 (8/10.2 mg/kg)): significant CW reduction; I max (maximal inhibition of CW) ([6]; vehicle-proportional Imax PK/PD model of CW vs rat plasma concentration): 0.946; animals that reached the limit of the CBT assay (600 sec) ([7]; higher doses): 17; Slope (slope of the drug effect on bleeding time) ([7]; linear PK/PD model of CBT vs rat plasma concentration): 29.6; effect on CBT vs vehicle (in words) ([7]; two effective doses A4, A5): significant prolongation of the CBT; fXa EO required to ensure CW <50 mg in all animals [8]: > 99%; calculated EO achieved at median C min [9]: 99.2%; effect on aPTT (in words) [10]: concentration‐dependent increase; effect on PT (in words) [11]: concentration‐dependent increase; activity in TGA (in words) [12]: activity was constant across the TF concentration tested; predicted rat equivalent of C avg [13]: 24 µM
